Numbering of substitutions follows the chain as printed.
Columns and labels:
P450 2B4 E474D [1] = target: T1, P450 2B4 E474D (Oryctolagus cuniculus, UniProt P00178, E474D); assay type: biochemical, rabbit (Oryctolagus cuniculus)
T1 sequence (P00178 with tags, fused parts or gaps E474D limits assumed): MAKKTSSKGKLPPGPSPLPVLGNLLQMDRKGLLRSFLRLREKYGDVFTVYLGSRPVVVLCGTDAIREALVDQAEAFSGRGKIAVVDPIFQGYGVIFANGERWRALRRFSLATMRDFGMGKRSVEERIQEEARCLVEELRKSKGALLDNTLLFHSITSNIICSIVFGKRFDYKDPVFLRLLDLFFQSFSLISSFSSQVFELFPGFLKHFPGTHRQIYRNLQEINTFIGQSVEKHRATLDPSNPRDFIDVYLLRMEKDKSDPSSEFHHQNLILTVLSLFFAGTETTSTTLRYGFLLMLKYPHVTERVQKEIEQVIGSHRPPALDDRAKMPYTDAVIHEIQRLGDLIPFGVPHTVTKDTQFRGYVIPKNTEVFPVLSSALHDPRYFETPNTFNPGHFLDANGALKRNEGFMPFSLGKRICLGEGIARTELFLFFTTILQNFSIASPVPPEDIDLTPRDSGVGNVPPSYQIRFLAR

P450 2B4 H172F [2] = target: T2, P450 2B4 H172F (Oryctolagus cuniculus, UniProt P00178, H172F)
T2 sequence (P00178 with tags, fused parts or gaps H172F limits assumed): T1 sequence (P00178 with tags, fused parts or gaps E474D limits assumed) with H153F, D455E

P450 2B4 H172F [3] = target: T2, P450 2B4 H172F; remark: listed apart in the source
P450 2B4 H172A [4] = target: T3, P450 2B4 H172A (Oryctolagus cuniculus, UniProt P00178, H172A); assay type: biochemical, rabbit (Oryctolagus cuniculus)
T3 sequence (P00178 with tags, fused parts or gaps H172A limits assumed): T1 sequence (P00178 with tags, fused parts or gaps E474D limits assumed) with H153A, D455E

P450 2B4 H172Q [5] = target: T4, P450 2B4 H172Q (Oryctolagus cuniculus, UniProt P00178, H172Q); assay type: biochemical, rabbit (Oryctolagus cuniculus)
T4 sequence (P00178 with tags, fused parts or gaps H172Q limits assumed): T1 sequence (P00178 with tags, fused parts or gaps E474D limits assumed) with H153Q, D455E

P450 2B4 mutants = assay type: biochemical, rabbit (Oryctolagus cuniculus); conditions: each mutant except the inactive H172F
P450 2B4 wild type = target: T5, P450 2B4 wild type (Oryctolagus cuniculus, UniProt P00178); experiment: Inhibition of 7-EFC O-deethylation by imidazole inhibitors; assay type: biochemical, rabbit (Oryctolagus cuniculus)
T5 sequence (P00178 with tags, fused parts or gaps limits assumed): T1 sequence (P00178 with tags, fused parts or gaps E474D limits assumed) with D455E

P450 2B4 H172A [6] = target: T3, P450 2B4 H172A; experiment: as above; assay type: biochemical, rabbit (Oryctolagus cuniculus)
P450 2B4 H172Q [7] = target: T4, P450 2B4 H172Q; experiment: as above; assay type: biochemical, rabbit (Oryctolagus cuniculus)
P450 2B4 L437A = target: T6, P450 2B4 L437A (Oryctolagus cuniculus, UniProt P00178, L437A); experiment: as above; assay type: biochemical, rabbit (Oryctolagus cuniculus); conditions: rabbit, pH 7.4, probe 7-EFC (50 μM), O-deethylation
T6 sequence (P00178 with tags, fused parts or gaps L437A limits assumed): T1 sequence (P00178 with tags, fused parts or gaps E474D limits assumed) with L418A, D455E

P450 2B4 E474D [8] = target: T1, P450 2B4 E474D; experiment: as above; assay type: biochemical, rabbit (Oryctolagus cuniculus)
P450 2B4 E474Q = target: T7, P450 2B4 E474Q (Oryctolagus cuniculus, UniProt P00178, E474Q); experiment: as above; assay type: biochemical, rabbit (Oryctolagus cuniculus)
T7 sequence (P00178 with tags, fused parts or gaps E474Q limits assumed): T1 sequence (P00178 with tags, fused parts or gaps E474D limits assumed) with D455Q

P450 2B4 H172F [9] = target: T2, P450 2B4 H172F; experiment: Spectral binding titration of imidazole ligands; parameters: species or system rabbit (Oryctolagus cuniculus); conditions: 2B4 H172F versus wild type
Summary of the method: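 Protein was the His-tagged 2B4dH construct (single mutants or wild type), expressed in TOPP3 cells and Ni-NTA purified. Spectra 350–700 nm recorded after serial 5 μl additions of 100 μM 4-CPI or bifonazole. Ks came from a tight-binding equation fit, and the 4-CPI/bifonazole Ks ratio was calculated.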

Row | decrease (change) in kcat versus wild type (P450 2B4 E474D [1]) [fold] | substrate turnover (activity) (P450 2B4 H172F [2]) | kcat (P450 2B4 H172F [3]) [min⁻¹] | decrease (change) in kcat versus wild type (P450 2B4 H172A [4]) | decrease (change) in kcat versus wild type (P450 2B4 H172Q [5]) | change in KM versus wild type (P450 2B4 mutants) [fold] | IC50 (P450 2B4 wild type) [nM] | IC50 (P450 2B4 H172A [6]) [nM] | IC50 (P450 2B4 H172Q [7]) [nM] | IC50 at 10 min (P450 2B4 L437A) [nM] | IC50 (P450 2B4 E474D [8]) [nM] | IC50 (P450 2B4 E474Q) [nM] | Ks (spectral dissociation constant) higher than wild type 2B4 (P450 2B4 H172F [9]) | Structure (SMILES)
1 | > 20 | inactive | 0 |  |  |  |  |  |  |  |  |  |  | CCOc1ccc2c(C(F)(F)F)cc(=O)oc2c1 [7-EFC, 7-ethoxy-4-(trifluoromethyl)coumarin]
2 |  | inactive | 0 | ~ 2 fold | ~ 2 fold | < 2 |  |  |  |  |  |  |  | COc1ccc2c(C(F)(F)F)cc(=O)oc2c1 [7-MFC, 7-methoxy-4-(trifluoromethyl)coumarin]
3 |  |  |  |  |  |  | 900 | 580 | 760 | 50 | 620 | 810 | ~ 20 times | c1ccc(-c2ccc(C(c3ccccc3)n3ccnc3)cc2)cc1 (stereo not drawn) [Bifonazole, bifonazole]

— publication PMC3911823 (The FEBS journal, 2011)
